Tested on: MS2 coat protein
Assay: apparent Kd, MS2 coat protein; higher = weaker binding; RNA-MaP array; FMN 200 µM where present
Outline: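 The titrant was SNAP-549-labelled MS2 coat protein, run from 0.7 or 1.5 nM in doubling steps to 3 µM. It was applied to designs transcribed by stalled E. coli RNA polymerase on Illumina sequencing-chip clusters, without ligand first and then with constant ligand, in 100 mM Tris-HCl pH 7.5, 80 mM KCl, 4 mM MgCl2, BSA, DTT, yeast tRNA and Tween-20. The apparent Kd is the median of filtered per-cluster binding-curve fits, with green signal normalised to red-channel RNA signal and control-cluster median Fmax.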

[1] = designed as: OFF switch for flavin mononucleotide, no ligand
[2] = ligand present: flavin mononucleotide, designed as: OFF switch for flavin mononucleotide
[3] = designed as: ON switch for flavin mononucleotide, no ligand
[4] = ligand present: flavin mononucleotide, designed as: ON switch for flavin mononucleotide

Row | Sequence | apparent Kd [1] | apparent Kd [2] | apparent Kd [3] | apparent Kd [4]
1 | GUCAGCUCGUGAGGAUAUACAACACUGCUUCGGCAGUGUAUUAAGAUCACAUGAGGAUCACCCAUGUAGAAGGCACGAGCGGAU | 14.4 nM | 244 nM | – | –
2 | AGACUGCGUAGAAUUAGCAGCUGACAGGAUAUGACAUGAGGAUCACCCAUGUGAACUACAAAGGAUCAGAAGGGUCACGACACA | 18.6 nM | 30.3 nM | – | –
3 | UGUCGGAGCAGAGGAUAUUACAUGAGGAUCACCCAUGUAUGAACCAAUAGCUGGAAACAGCAAUUUAAGAAGGCUGCUCCGACA | 5.28 nM | 4.96 nM | – | –
4 | ACUACGUUAGCGAUAUGAUCGAGAGAUCAUGUCGCUAUAUUUAGAAGGACAUGAGGAUCACCCAUGUAGGAUAUGGGUCGUGGA | – | – | 158 nM | 35.7 nM
5 | GCACUGGAUGUAGGAUAUCAGGACGAUAAGUCCUGAGAAGGACAUGAGGAUCACCCAUGUACCUCAAACCAGUGCUAUAAUAUA | 15.1 nM | 30 nM | – | –
6 | UAUAUGUCAGGAUAUCGAUUGGUACGGGAUUCGGUACUGGUUGAGAAGGGACAUGAGGAUCACCCAUGUUUUUC | 37.8 nM | 162 nM | – | –
7 | AAAUCAGCAGGAUAUACGAUUUUAUGCUAGAUAGAGGGACCACAUGAGGAUCACCCAUGUAGAAGGGCUAGAUA | 24.6 nM | 26.4 nM | – | –
8 | UAUAAUUAGUAGAAGGACGGUGAGUAAGAGGUCGUAGGAUAUACAACUGACAUGAGGAUCACCCAUGUGUGUAUGUUGGGAAGG | 11.1 nM | 9.9 nM | – | –
9 | UAUGUAUUCGUAGGAUAUCCGUUAAAACCGUGUGGAGAAGGACGAACAUGAGGAUCACCCAUGUAUCAUGGUGUAGACAAUUUU | 170 nM | 460 nM | – | –
10 | CCUCACAGAGGAUAUACGUCCACUGAACCCAUGAGGUUGCCACAUGAGGAUCACCCAUGUAGAAGGCUGUGCUG | 20.1 nM | 42.9 nM | – | –
11 | GUCGAGUGAGGAUAUGGUGAGUAGUGCCUGAGCGCUGCUCACCAGAAGGCACAUGAGGAUCACCCAUGUAUGAC | 18.2 nM | 23.9 nM | – | –
12 | AUCCUGCGAGGAUAUACAUAGUGACGUCUGUUUGGUCUUAAACAUGAGGAUCACCCAUGUAGAAGGUGCGUCAC | 15.8 nM | 19.5 nM | – | –
13 | AAAAAACAUGAGGAUCACCCAUGUUAGGAUAUGCUAUGGAAAAUAAAAAAUAAACAUAGCAGAAGGAACAAAAA | 43.4 nM | 48.9 nM | – | –
14 | AACGAUCUAGGAUAUACAUGAGGAUCACCCAUGUAAGAGCUCAAACCGAGCUCCCUCUGUAGAAGGAGGUCAAA | 54.5 nM | 45.9 nM | – | –
15 | GCGUGUCGUGUAGGAUAUGACACAGGAAACUGGUCAGAAGGACAUGAGGAUCACCCAUGUAAAAUGUUCAAGAAUAACGCAUGC | 27.8 nM | 39.2 nM | – | –
16 | GUAGCAUACCAAGGAUAUUUAGGGCUUUGAUAGACAUGAGGAUCACCCAUGUGGCGUUAGUCACGGGAGAAGGUGGUAUGCUAC | – | – | 383 nM | 81.9 nM
17 | GUACAGUAGUGAGGAUAUACGAGAUCGAUAGAUCGGCGAUCCAAUUAUACAUGAGGAUCACCCAUGUAGAAGGCACUUCUGUAC | 8.37 nM | 66.9 nM | – | –
18 | GGUCGUCAGAUUAACAUGAGGAUCACCCAUGUCUUUUGACAUGAGGAUAUGGAUCCUAAUUGGAUCCAGAAGGCAUGGACGACC | – | – | 1170 nM | 104 nM
19 | AAUAGUAAGUAGAAGGUAGUAAGUAUGUUAAUCUUGUUAACAUGAGGAUCACCCAUGUAGACUACUAAGGAUAUACAUCGAUAG | 14.3 nM | 13.7 nM | – | –
20 | UCUACGCGAAUCAAGAUGGAUAGAACAUGAGGAUCACCCAUGUAGGAUAUGCUACACAAAGUGUAGCAGAAGGACAAGCGUAGA | 25.1 nM | 35.7 nM | – | –
21 | CUGAAGUCAGGAUAUCGUUAAUUUAGUUGUUUGUAUUAGUUCGAGAAGGGACAUGAGGAUCACCCAUGUAAGUC | 33.9 nM | 45.9 nM | – | –
22 | GGUUUGCGGCAGGAUAUCCAUCCGCGGUGUGGUGGAGAAGGGCUGACAUGAGGAUCACCCAUGUGCGUCCUGUU | 25.1 nM | 30.5 nM | – | –
23 | AAUUGACACGUAGGAUAUCGAUCUAAAUUAACUCGAGAAGGACGCACAUGAGGAUCACCCAUGUUUAAUGGAGUAGACAUGUUG | 314 nM | 508 nM | – | –
24 | CGCACUGAUAGAGGAUAUGUUUAACAUGAGGAUCACCCAUGUGUACAAGGAUCAAUAUAUAAGUAACAGAAGGCUAUUAGUGCG | 13.9 nM | 13.4 nM | – | –
25 | AAAAUGUGAGGAUAUCACGGAACUCCGCGUGACGGAGCUCCUGAGAAGGCACAUGAGGAUCACCCAUGUCCUGU | 52.8 nM | 276 nM | – | –
26 | ACAAAUCGAGGAUAUACAUGAGGAUCACCCAUGUGGAGUCCACUGCGCGGUUCUCAGCGUAGAAGGCGAAAACA | 46.3 nM | 89.8 nM | – | –
27 | GGGACCGUACUCCUGUUGUACUCUGAGGAUAUCCGUUACGGACAUGAGGAUCACCCAUGUACGGCGGAGAAGGCAGAUCUCAUA | – | – | 6.44 nM | 5.26 nM
28 | GACAGACAUGAGGAUCACCCAUGUGAAAACGUACAAGGAUAUGUGUGGAAACCGUACUAUACAGAAGGUGUCUGUC | – | – | 94.5 nM | 87 nM

From the EternaBench riboswitch data
